# Source: ChEMBL document CHEMBL3272084, “Adamantane and protoadamantanealkanamines as potential anti-Parkinson agents” (J Med Chem, 1976)
# The source made the active and inactive calls. The rule behind the calls is not given here.
# Columns and labels:
# Mus musculus [1] = test: Antidepressant activity in CFW mouse assessed as reversal of reserpine-induced hypothermia by measuring temperature index at 0.16 mmol/kg, sc measured every 30 mins up to 1.5 hrs; format: functional
# Mus musculus [2] = test: Antiparkinsonian activity in CFW mouse assessed as reversal of reserpine-induced catalepsy at 0.16 mmol/kg, sc measured every 30 mins up to 1.5 hrs; format: functional, organism-based
# [3] = (§1) Acute toxicity in po dosed albino CFW mouse assessed as mortality measured over 48 hrs; format: organism-based; details: albino CFW, in vivo
# [4] = (§2) Acute toxicity in ip dosed albino CFW mouse assessed as mortality measured over 48 hrs; format: organism-based; details: albino CFW, in vivo
# Rattus norvegicus [5] = test: Antiparkinsonian activity in Wistar rat assessed as reversal of reserpine-induced catalepsy at 0.16 mmol/kg, po measured every 30 mins up to 1.5 hrs; format: functional, organism-based
# Mus musculus [6] = test: Antidepressant activity in CFW mouse assessed as reversal of reserpine-induced hypothermia by measuring temperature index at 0.02 mmol/kg, sc measured every 30 mins up to 1.5 hrs; format: functional, organism-based
# Mus musculus [7] = test: Antiparkinsonian activity in CFW mouse assessed as reversal of reserpine-induced catalepsy at 0.02 mmol/kg, sc measured every 30 mins up to 1.5 hrs; format: functional, organism-based
# Rattus norvegicus [8] = test: Potency index, ratio of compound to amantadine for antiparkinsonian activity in po dosed Wistar rat assessed as reversal of reserpine-induced catalepsy; format: functional
# Mus musculus [9] = test: Antidepressant activity in CFW mouse assessed as reversal of reserpine-induced hypothermia by measuring temperature index at 0.05 mmol/kg, sc measured every 30 mins up to 1.5 hrs; format: functional, organism-based
# Mus musculus [10] = test: Antiparkinsonian activity in CFW mouse assessed as reversal of reserpine-induced catalepsy at 0.05 mmol/kg, sc measured every 30 mins up to 1.5 hrs; format: functional, organism-based
# Mus musculus [11] = test: Antiparkinsonian activity in CFW mouse assessed as reversal of reserpine-induced catalepsy at 0.11 mmol/kg, sc measured every 30 mins up to 1.5 hrs; format: functional, organism-based
# Mus musculus [12] = test: Antidepressant activity in CFW mouse assessed as reversal of reserpine-induced hypothermia by measuring temperature index at 0.11 mmol/kg, sc measured every 30 mins up to 1.5 hrs; format: functional, organism-based
# Mus musculus [13] = test: as §1; format: organism-based; details: in vivo, 48 h
# Mus musculus [14] = test: Antidepressant activity in CFW mouse assessed as reversal of reserpine-induced hypothermia by measuring temperature index at 0.03 mmol/kg, sc measured every 30 mins up to 1.5 hrs; format: functional
# Summary of the method: (§3)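 Groups of five CFW mice received reserpine 4 mg/kg sc. After 2.5 h, rectal temperature was taken. The temperature index (TI) is the sum of the group's mean changes from its mean initial temperature at 30, 60 and 90 min. Scoring: 0 = no effect, 1 = TI 5–10, 2 = TI >10. A run was repeated if the reserpine control TI fell outside −5 to −15.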
# Mus musculus [15] = test: as §2; format: organism-based; details: in vivo, 48 h
# Mus musculus [16] = test: Antidepressant activity in CFW mouse assessed as reversal of reserpine-induced hypothermia by measuring temperature index at 0.07 mmol/kg, sc measured every 30 mins up to 1.5 hrs; format: functional
# Rattus norvegicus [17] = test: Antiparkinsonian activity in Wistar rat assessed as reversal of reserpine-induced catalepsy at 0.14 mmol/kg, po measured every 30 mins up to 1.5 hrs; format: functional, organism-based
# Mus musculus [18] = test: Antiparkinsonian activity in CFW mouse assessed as reversal of reserpine-induced catalepsy at 0.07 mmol/kg, sc measured every 30 mins up to 1.5 hrs; format: functional, organism-based
# Summary of the method: (§4)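 Groups of five CFW mice were given reserpine 4 mg/kg sc, and catalepsy was assessed 2.5 h later. Reversal was scored 0–5: 0 no effect, 1 marginal, 2 significant, 3 marked, 4 approaching complete, 5 complete reversal.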
# Mus musculus [19] = test: Antidepressant activity in CFW mouse assessed as reversal of reserpine-induced hypothermia by measuring temperature index at 0.04 mmol/kg, sc measured every 30 mins up to 1.5 hrs; format: functional
# Rattus norvegicus [20] = test: Antiparkinsonian activity in Wistar rat assessed as reversal of reserpine-induced catalepsy at 0.11 mmol/kg, po measured every 30 mins up to 1.5 hrs; format: functional, organism-based
# Mus musculus [21] = test: Antiparkinsonian activity in CFW mouse assessed as reversal of reserpine-induced catalepsy at 0.08 mmol/kg, sc measured every 30 mins up to 1.5 hrs; format: functional, organism-based
# Mus musculus [22] = test: Antiparkinsonian activity in CFW mouse assessed as reversal of reserpine-induced catalepsy at 0.32 mmol/kg, sc measured every 30 mins up to 1.5 hrs; format: functional, organism-based
# Mus musculus [23] = test: Antidepressant activity in CFW mouse assessed as reversal of reserpine-induced hypothermia by measuring temperature index at 0.32 mmol/kg, sc measured every 30 mins up to 1.5 hrs; format: functional, organism-based
# Mus musculus [24] = test: Antiparkinsonian activity in CFW mouse assessed as reversal of reserpine-induced catalepsy at 0.09 mmol/kg, sc measured every 30 mins up to 1.5 hrs; format: functional, organism-based; summary of the method: as §4
# Mus musculus [25] = test: Antiparkinsonian activity in CFW mouse assessed as reversal of reserpine-induced catalepsy at 0.15 mmol/kg, sc measured every 30 mins up to 1.5 hrs; format: functional, organism-based
# Rattus norvegicus [26] = test: Antiparkinsonian activity in Wistar rat assessed as reversal of reserpine-induced catalepsy at 0.07 mmol/kg, po measured every 30 mins up to 1.5 hrs; format: functional, organism-based
# Mus musculus [27] = test: Antidepressant activity in CFW mouse assessed as reversal of reserpine-induced hypothermia by measuring temperature index at 0.09 mmol/kg, sc measured every 30 mins up to 1.5 hrs; format: functional; summary of the method: as §3
smiles,measurement,setting,value
Cl.NC1CC2CC3CC(C2)C1C3 (stereo not drawn),Activity,Mus musculus [1],inactive
same,Activity,Mus musculus [2],inactive
same,LD50 at 48 h,[3],3200 µmol/kg
same,LD50 at 48 h,[4],800 µmol/kg
CNCC12CC3CC(CC(C3)C1Cl)C2.Cl (stereo not drawn),Activity,Rattus norvegicus [5],Active
same,Activity,Mus musculus [6],inactive
same,LD50 at 48 h,[3],1200 µmol/kg
same,Activity,Mus musculus [7],inactive
same,Ratio,Rattus norvegicus [8],2
same,LD50 at 48 h,[4],600 µmol/kg
O=C(O)/C=C\C(=O)O.c1ccc(CNCC2CC3CC4CC(C3)C2C4)cc1 (stereo not drawn),Activity,Mus musculus [9],inactive
same,LD50 at 48 h,[3],500 µmol/kg
same,Activity,Mus musculus [10],inactive
same,LD50 at 48 h,[4],200 µmol/kg
Cl.OCCNC1CC2CC3CC(C2)C1C3 (stereo not drawn),Activity,Mus musculus [11],inactive
same,LD50 at 48 h,[3],2600 µmol/kg
same,Activity,Mus musculus [12],inactive
same,LD50 at 48 h,[4],600 µmol/kg
Cl.c1ccc(CCNC2CC3CC4CC(C3)C2C4)cc1 (stereo in doubt; 13),LD50,Mus musculus [13],0.5 mmol/kg
same,Activity,Mus musculus [14],5
same,LD50,Mus musculus [15],0.2 mmol/kg
CNCC12CC3CC(CC(C3)C1c1ccccc1)C2.Cl (stereo not drawn),Activity,Mus musculus [16],5
same,Activity,Rattus norvegicus [17],inactive
same,Activity,Mus musculus [18],inactive
CNCCC12CC3CC(CC(C3)C1Br)C2.O=C(O)/C=C\C(=O)O (stereo not drawn),Activity,Mus musculus [19],5
same,Activity,Rattus norvegicus [20],Active
same,LD50 at 48 h,[3],1600 µmol/kg
same,LD50 at 48 h,[4],400 µmol/kg
same,Activity,Mus musculus [21],inactive
Cl.Clc1ccc(CNC2CC3CC4CC(C3)C2C4)cc1 (stereo not drawn),Activity,Mus musculus [1],5
same,Activity,Mus musculus [2],inactive
same,LD50 at 48 h,[3],1900 µmol/kg
same,LD50 at 48 h,[4],600 µmol/kg
CNCC1(O)CC2CC3CC(C2)C1C3.O=C(O)/C=C\C(=O)O (stereo not drawn),Activity,Mus musculus [22],inactive
same,LD50 at 48 h,[3],3900 µmol/kg
same,Activity,Mus musculus [23],inactive
same,LD50 at 48 h,[4],1900 µmol/kg
c1ccc(CCNC2CC3CC4CC(C3)C2C4)cc1 (stereo in doubt; 12),Activity,Rattus norvegicus [17],inactive
same,Activity,Mus musculus [24],Active
CN1CCN(CC2(O)CC3CC4CC(C3)C2C4)CC1.Cl (stereo not drawn),Activity,Mus musculus [25],inactive
same,LD50 at 48 h,[3],2400 µmol/kg
same,Activity,Mus musculus [16],5
same,LD50 at 48 h,[4],900 µmol/kg
Cl.c1ccc(CNC2CC3CC4CC(C3)C2C4)cc1 (stereo not drawn),Activity,Rattus norvegicus [26],Active
same,LD50 at 48 h,[3],700 µmol/kg
same,Activity,Mus musculus [24],Active
same,Activity,Mus musculus [27],>10
same,LD50 at 48 h,[4],500 µmol/kg
